A short description of this series: Toxicity liver stage against HepG2, at 10uM. To be noted: human, HepG2-A16-CD81EGFP cells; read-out: INHIBITION
The series is classed as cell-based. Also noted: test concentration 10 uM, cell line HepG2-A16-CD81EGFP. The gist of the method: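 Uninfected HepG2-A16-CD81EGFP cells, 3 × 10^3 per well, 1536-well, plated on prespotted compound at 10 μM final, parasite-free screening media added to match infected plates; puromycin 10 μM positive, DMSO 0.5% negative; run in parallel with 48 h PbLuc assay at 37 °C, 5% CO2; viability by CellTiter-Glo luminescence, normalized to controls.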
`CCS(=O)(=O)N1CCc2ccc(NC(=O)Nc3cccc(F)c3)cc21`: the cytotoxicity at 10 µM worked out at 38.4%. As for `CC1=C(C#N)C(=O)N(C)C(=O)/C1=C\C1=Cc2ccccc2OC1`, the cytotoxicity at 10 µM was -39.4%. As to `Cc1nc(NC(=O)c2c(-n3cnnn3)sc3c2CCCC3)sc1C`, the cytotoxicity at 10 µM came out at 2.03%. Then `Cc1cnc(NC(=O)c2csc(NC3CCCC3)n2)s1`, with 45.8%; and `CCCc1cc(=O)[nH]c(-n2nc(C3CC3)cc2N)n1`, with 31.3%. Then `CC(C)c1cc(=O)[nH]c(-n2nc(C3CC3)cc2N)n1`, with 33.9%.

For `Cc1cs/c(=N/C(=O)c2csc(NCC(C)C)n2)[nH]1`, the cytotoxicity at 10 µM was determined as 22.9%. To `Cc1[nH]/c(=N\C(=O)c2csc(NCC(C)C)n2)sc1C` belongs 47.4%; to `Cc1cc(CN2CCc3nc(N4CCOCC4)nc(O)c3CC2)c(C)s1`, 6.3%.

As for `CC(C)(C)n1nnnc1CN(Cc1ccccc1)Cc1ccccc1Cl`, the cytotoxicity at 10 µM stood at 8.56%. Turning to `Cn1cncc1CN1CCCC1c1cncc(Oc2ccc(Cl)cc2)n1` (stereo not given), the cytotoxicity at 10 µM stood at 11%. To `CN(C)S(=O)(=O)N1CCCC(c2cccc(Cc3ccc(F)cc3)n2)C1` (stereo not given) belongs 38.9%; to `COC1CCN(c2ccc(NC(=O)C3CC3)cc2C(F)(F)F)CC1`, 39.5%; to `Cc1cnn(C2CN(c3ccccc3S(=O)(=O)C(F)(F)F)C2)c1`, 11.5%.

Turning to `Cc1cnn(CC(C)NCc2cc(=O)n3ccccc3n2)c1` (stereo not given), the cytotoxicity at 10 µM was -5.3%. Then `Cc1sc(NC(=O)CN2CCCC(c3ncc[nH]3)C2)c(C)c1C` (stereo not given), with 28.1%.

On to `COCCN(CCOC)C(=O)c1cnn(C)c1C`, for which the cytotoxicity at 10 µM was -149%. Then `CCN(CC(C)C#N)C(=O)CNc1ccc(C(N)=O)c(C)c1` (stereo not given), with 8.54%; and `COc1cc(C(=O)NS(=O)(=O)c2cc(Cl)sc2Cl)ccc1OC(F)F`, with -13.9%; and `CC(C)Oc1ccc(NCc2ccc([S+](C)[O-])cc2)c(F)c1` (stereo not given), with 22.4%. Then `COc1cc2c(nn1)CCN(Cc1nnc(Cc3ccccc3)o1)C2`, with 4.25%. To `CCCn1nc2c(cc1=O)CN(c1ncnc3ccsc13)CC2` belongs 49.5%; to `N#Cc1c(Cl)nsc1NCc1cccnc1OCC(F)(F)F`, 25.5%; to `Cc1ccsc1C(=O)Nc1ccc(N2CCC(O)CC2)c(C#N)c1`, 33.2%. As to `CCc1nc(CNc2cc(Cl)ccc2OCC2CCCO2)no1` (stereo not given), the cytotoxicity at 10 µM was found to be 8.84%. To `COc1ccccc1C1(CNc2nnc(C)c(C)c2C#N)CCCC1` belongs 34.4%; to `CN(Cc1noc(C(C)(C)C)n1)Cc1ccccc1N1CCCCC1`, -4.73%; to `NC(=O)c1ccc(N2CCCCC2)c(NC(=O)c2cc(F)ccc2F)c1`, 7.57%.

For `O=C(C1CC1)N1CCC(Oc2ccccc2Cl)CC1`, the cytotoxicity at 10 µM came to 25.6%. Then `Brc1ccc(-c2nnc(CN(Cc3cccs3)CC3CCCO3)o2)s1` (stereo not given), with 23.2%; and `CCn1nc2c(cc1=O)CN(c1ncnc3ccsc13)CC2`, with 49.6%. Then `CC(C)n1nc2c(cc1=O)CN(c1ncnc3ccccc13)CC2`, with 52.2%. Then `Cc1cn2c(n1)C(CNCC1=Cc3ccccc3OC1)CCC2` (stereo not given), with 27.7%; and `Cc1nc(C)c(C(=O)NCc2nc3cccc(C)c3n2C)o1`, with 40.1%; and `Cc1cc(C2CCCN(CCc3ccc4c(c3)CCO4)C2)n[nH]1` (stereo not given), with -7.66%. As for `CNC(=O)c1cccnc1N1CCC(Oc2ccc(F)cc2)CC1`, the cytotoxicity at 10 µM was found to be 3.41%.

`Cc1cc(CNc2ccnn2CC(C)C)ccc1-n1cncn1`: the cytotoxicity at 10 µM worked out at 24%. Then `O=C(c1ccc(Br)o1)N1CCN(Cc2ccc(OC(F)(F)F)cc2)CC1`, with 21.7%; and `COc1cc(N2CCC3(CC2)CN(CCO)c2ccccc23)ncn1`, with 19.7%; and `Cn1cc(CN2CCc3ccc(=O)n(CC4CC4)c3CC2)cn1`, with 3.24%. Then `COC[C@@]12CCO[C@@H]1CCN(C(=O)C1CC(F)(F)C1)C2`, with -97.4%; and `Cc1ccc(C(=O)N2CCc3c(COCC4CC4)cncc3C2)o1`, with -74.2%; and `CCCn1cc(-c2ccnc(NC3CCc4ccccc4C3)n2)c(C)n1` (stereo not given), with 81.3%. Consider `OCC1(Cc2ccccc2F)CCCN(c2ccc3ccccc3n2)C1` (stereo not given), for which the cytotoxicity at 10 µM was determined as 22.7%. To `Cc1cnc(C)c(Oc2ccc(Cl)c(CN3CCCC3)c2Cl)n1` belongs 2.61%; to `Cc1nnc(CN2C[C@H](NC(=O)C3CCOCC3)[C@@H](C(C)C)C2)s1`, -3.41%. Then `CN1CCN(CCc2ncnn2-c2ccc3c(c2)OCO3)CC1`, with -0.00326%. Then `CNc1nc(C)cc(NCc2cc(C)cc3c(C)c(C)[nH]c23)n1`, with -30.2%; and `CCS(=O)(=O)NCc1cccnc1N1CCCC(O)C1` (stereo not given), with 1.91%. Take `Cc1nc(N)ncc1C(=O)N1CCCC(CCc2ccc(F)cc2)C1` (stereo not given): the cytotoxicity at 10 µM is -8.3%. To `Cc1ncnc(N2CCCN(c3nc4ccccc4s3)CC2)c1C` belongs 55.5%; to `Fc1ccc(N2CCCN(c3ccc(Cn4ccnc4)cn3)CC2)cc1`, 26.2%. Then `CN(C)CC1(O)CCCN(C(=O)Cn2ccc3ccccc32)CC1` (stereo not given), with -1.96%; and `O=C(O)CSc1nnc(-c2cn[nH]c2)n1-c1ccccc1C(F)(F)F`, with 1.2%. Consider `CCc1cnc(N)nc1NC(C)c1ccc(C)c(C)c1` (stereo not given), for which the cytotoxicity at 10 µM was 21.3%.

Turning to `Cc1nc2c(c(NCC(O)C(F)(F)F)n1)CCNCC2` (stereo not given), the cytotoxicity at 10 µM is 5.37%. On to `Cn1ncnc1-c1ccnc(NCCCc2ccncc2)n1`, for which the cytotoxicity at 10 µM was -1.41%. Then `COc1cc(Oc2ncccc2C(F)(F)F)ccc1CN1CCCC1`, with 38.8%; and `OC1CCN(c2ccnc(NCCc3ccccc3Cl)n2)C1` (stereo not given), with 39.3%; and `COc1cccc(C2CCN(c3ccc4cc[nH]c4n3)C2)c1OC` (stereo not given), with 50.2%. Then `CN1CC2(CCN(C(=O)c3ccc4c(=O)n(C)cnc4c3)C2)OC1=O` (stereo not given), with 2.41%. Then `Cc1c(CN2CCCC(C(=O)c3ccc(C(C)(C)C)cc3)C2)cnn1C` (stereo not given), with 10.4%; and `NCC1Cc2cccc(-c3nccc(N4CCC(O)CC4)n3)c2O1` (stereo not given), with -14.9%.

`N[C@@H]1c2ccccc2C2(CCN(c3cccc(C(F)(F)F)n3)CC2)[C@H]1O`: the cytotoxicity at 10 µM was 0.243%.

With `Cc1ccc(CN2CCN(C(=O)c3ccc(Br)o3)CC2)cc1`, the cytotoxicity at 10 µM was determined as 1.16%. Then `CCC(NC(=O)C1CCN(S(C)(=O)=O)CC1)c1ccc(C)cc1C` (stereo not given), with -10.6%. To `CCCn1cc(S(=O)(=O)N[C@H]2CN(CCO)C[C@@H]2C2CC2)cn1` belongs -11.3%; to `NC(=O)CCn1cc(CNCCCc2ccccc2O)c2ccccc21`, 8.92%; to `OCC1CCCCN1c1ccc(-c2nc(-c3ccccc3F)no2)cn1` (stereo not given), 51.2%. To `Cc1cc(SCC(=O)O)nc2nn(CC(F)F)c(C)c12` belongs 45.5%; to `Cc1cccc(-c2noc(CN3CC(n4cc(C)cn4)C3)n2)c1`, -8.8%; to `Cc1noc(NC(=O)c2ccc(Br)cc2)n1`, 32.9%. In the case of `CC(C)Cc1ccc(S(=O)(=O)Nc2ccc(=O)n(C)c2)cc1`, the cytotoxicity at 10 µM was 46.3%.

For `c1cnc(-c2nc(CN3CCOC(Cn4cncn4)C3)cs2)nc1` (stereo not given), the cytotoxicity at 10 µM is -15.2%. With `Cc1nc2cc(C3CCN(Cc4cccc(F)c4F)C3)nn2c(O)c1C` (stereo not given), the cytotoxicity at 10 µM came out at 0.333%. For the molecule `Cc1ccc(CN(Cc2ncc[nH]2)C2CC(C)(C)NC(C)(C)C2)o1`, the cytotoxicity at 10 µM was -15.2%. With `Cc1ccc(CN(CCCn2ccnc2)Cc2c(F)cccc2F)s1`, the cytotoxicity at 10 µM stood at 2.76%.

`COc1ccc(C)cc1CN1CCC(c2cc3ncccc3cn2)CC1`: the cytotoxicity at 10 µM turned out to be 20.5%. To `CN1CCC2(COCCN(Cc3cccc(C#N)c3)C2)C1` (stereo not given) belongs 0.0422%; to `COCCNC(=O)C1CN(Cc2ccncc2)Cc2ccnn2C1` (stereo not given), -83%; to `Clc1ccc(-c2ccc(C3CNCCO3)nc2)cc1` (stereo not given), -5.86%.

`Cn1ccnc1CN1CCC2(CC1)CN(c1ccccn1)CCO2`: the cytotoxicity at 10 µM was -0.335%. For `O=C([C@H]1C[C@H]2OCC[C@H]2N(Cc2ccoc2)C1)N1CCCCO1`, the cytotoxicity at 10 µM is -73.2%. Then `COc1ccc(CN2CCO[C@H]3[C@H](OCc4ccncc4)CC[C@@H]32)cc1`, with -30.9%; and `CCS(=O)(=O)N1CCc2c(CN3CCOCC3)cncc2C1`, with 4.35%. To `COc1cc(N2CCC3(CCN(Cc4nccs4)CC3)C2)ncn1` belongs -36%; to `Cc1ccc(CN2CC[C@@H]3[C@@H]2CCN3C(=O)Cc2cccs2)o1`, -119%; to `Cc1nc(CN2CCN3C[C@H](Oc4cncnc4)C[C@H]3C2)cs1`, -81.4%. To `Fc1cccc(N2CCCC3(CN(Cc4nccs4)CCO3)C2)c1` (stereo not given) belongs -58.2%. Consider `COc1cc(N2CCC3(CCN(Cc4csc(C)n4)C3=O)C2)ncn1` (stereo not given), for which the cytotoxicity at 10 µM was -104%. To `Cc1cc(CN2C[C@@H]3CN(C(=O)c4cccn4C)CCO[C@@H]3C2)no1` belongs -148%; to `Cc1nc([C@H]2C[C@@H]3CCN(Cc4scnc4C)C[C@H]3O2)no1`, -129%; to `O=C1CC(c2ccncc2)C2(CCN(CCc3ccccc3)CC2)N1` (stereo not given), -1.58%.

As to `Cc1cnc(N2CCc3c(CNc4ccnc(C)n4)cncc3C2)nc1`, the cytotoxicity at 10 µM was -39.1%. Then `FC1(F)CCN(Cc2ccncc2)CC12CCN(c1cccnc1)C2` (stereo not given), with -94.8%.

(Values after ChEMBL document CHEMBL4513216, “Probing the Open Global Health Chemical Diversity Library for Multistage-Active Starting Points for Next-Generation Antimalarials” (ACS Infect Dis, 2020).)
